Laboratory results reported in ChEMBL document CHEMBL4673343, “Lythrum salicaria Ellagitannins Stimulate IPEC-J2 Cells Monolayer Formation and Inhibit Enteropathogenic Escherichia coli Growth and Adhesion” (J Nat Prod, 2020).
Converted amounts (≈) assume the structure as drawn. The source made the active and inactive calls. No cut-off for these calls is given here.

Key:
IPEC-J2 [1] = assay: Induction of porcine IPEC-J2 cells monolayer development assessed as increase in transepithelial electrical resistance at 20 uM after 6 days by voltammetric method; type: functional, cell-based; conditions: Sus scrofa domesticus, time 6.0 day
Summary of the method: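 IPEC-J2 cells were seeded at 5 × 10^5/insert (0.4 μm PET) and cultured until TEER exceeded 1 kΩ cm2 (day 7). Apical medium was then replaced with 20 μM compound or PBS and renewed at day 10, with basolateral medium changed in parallel. TEER was read with an EVOM2 chopstick electrode at days 10 and 13. Mann–Whitney test versus PBS.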

Escherichia coli [2] = assay: Growth inhibition of Escherichia coli 0147:K89:K88 assessed as doubling time at 500 uM measured every 5 mins for 24 hrs by turbidometric analysis (reference value: 34.1 +/- 0.5 min); type: functional; conditions: time hrs <=24
Summary of the method: (§1)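 Strains were revived from cryostocks and passaged twice daily in BHI with shaking at 37 °C over 2 days. Double-strength BHI plus diluted test stock (compounds in DMSO, 0.22 μm filtered), inoculum at final 10^4 CFU/mL, film-sealed for anaerobic conditions, 37 °C in plate reader. OD690 was read every 5 min for 24 h; lag time came from the lag-exponential method. Three independent experiments were run, each in triplicate.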

Escherichia coli [3] = assay: Growth inhibition of Escherichia coli 0147:K89:K88 assessed as lag time at 50 uM measured every 5 mins for 24 hrs by turbidometric analysis (reference value: 300 min); type: functional; conditions: time hrs <=24; summary of the method: as §1
Escherichia coli [4] = assay: Growth inhibition of Escherichia coli 0147:K89:K88 infected in porcine IPEC-J2 cells assessed as inhibition of EPEC adhesion 100 uM preincubated for 24 hrs followed by compound wash subsequently infected with bacteria by CFDA-SE staining based flow cytometric analysis; type: functional; conditions: 0147:K89:K88, IPEC-J2, in Sus scrofa
Summary of the method: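 IPEC-J2 cells were seeded at 10^5/well and grown 7 days. On day 8 they were treated 24 h, then washed twice with warm PBS and given antibiotic-free medium. Infection used CFDA-SE-labelled (1 mM, 120 min, 37 °C) O147:K89:K88 at MOI 100 for 45 min, followed by three PBS washes and trypsinization. Flow cytometry measured MFI over 10 000 events. Mean ± SD of three experiments in triplicate; Dunnett's test versus PBS.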

Escherichia coli [5] = assay: Growth inhibition of Escherichia coli 0147:K89:K88 assessed as lag time at 100 uM measured every 5 mins for 24 hrs by turbidometric analysis (reference value: 300 min); type: functional; conditions: time hrs <=24; summary of the method: as §1
Escherichia coli [6] = assay: Growth inhibition of Escherichia coli DSM 2840 assessed as lag time at 20 uM measured every 5 mins for 24 hrs by turbidometric analysis (reference value: 312 min); type: functional; conditions: time hrs <=24; summary of the method: as §1
Escherichia coli [7] = assay: Antibacterial activity against heat stable toxin gene positive Escherichia coli; type: functional
Escherichia coli [8] = assay: Growth inhibition of Escherichia coli DSM 2840 assessed as doubling time at 200 uM measured every 5 mins for 24 hrs by turbidometric analysis (reference value: 31.6 +/- 0.8 min); type: functional; conditions: time hrs <=24; summary of the method: as §1
Escherichia coli [9] = assay: Growth inhibition of Escherichia coli 0147:K89:K88 assessed as doubling time at 20 uM measured every 5 mins for 24 hrs by turbidometric analysis (reference value: 34.1 +/- 0.5 min); type: functional; conditions: time hrs <=24; summary of the method: as §1
Escherichia coli [10] = assay: Antibacterial activity against Escherichia coli ATCC 25922; type: functional
Escherichia coli [11] = assay: Antibacterial activity against invasive E gene positive Escherichia coli; type: functional
Escherichia coli [12] = assay: Growth inhibition of Escherichia coli 0147:K89:K88 assessed as lag time at 10 uM measured every 5 mins for 24 hrs by turbidometric analysis (reference value: 300 min); type: functional; conditions: time hrs <=24; summary of the method: as §1
Escherichia coli [13] = assay: Growth inhibition of Escherichia coli 0147:K89:K88 assessed as lag time at 20 uM measured every 5 mins for 24 hrs by turbidometric analysis (reference value: 300 min); type: functional; conditions: time hrs <=24; summary of the method: as §1
Escherichia coli [14] = assay: Growth inhibition of Escherichia coli 0147:K89:K88 assessed as lag time at 200 uM measured every 5 mins for 24 hrs by turbidometric analysis (reference value: 300 min); type: functional; conditions: time hrs <=24; summary of the method: as §1
Escherichia coli [15] = assay: Antibacterial activity against Shiga-like toxin positive Escherichia coli; type: functional
Escherichia coli [16] = assay: Growth inhibition of Escherichia coli 0147:K89:K88 assessed as doubling time at 200 uM measured every 5 mins for 24 hrs by turbidometric analysis (reference value: 34.1 +/- 0.5 min); type: functional; conditions: time hrs <=24; summary of the method: as §1
Escherichia coli [17] = assay: Growth inhibition of Escherichia coli DSM 2840 assessed as doubling time at 5 uM measured every 5 mins for <=24 hrs by turbidometric analysis (reference value: 31.6 +/- 0.8 min); type: functional; conditions: time hrs <=24; summary of the method: as §1
Escherichia coli [18] = assay: Growth inhibition of Escherichia coli DSM 2840 assessed as lag time at 100 uM measured every 5 mins for 24 hrs by turbidometric analysis (reference value: 312 min); type: functional; conditions: time hrs <=24; summary of the method: as §1
Escherichia coli [19] = assay: Growth inhibition of Escherichia coli DSM 2840 assessed as lag time at 500 uM measured every 5 mins for 24 hrs by turbidometric analysis (reference value: 312 min); type: functional; conditions: time hrs <=24; summary of the method: as §1
Escherichia coli [20] = assay: Growth inhibition of Escherichia coli 0147:K89:K88 assessed as lag time at 500 uM measured every 5 mins for 24 hrs by turbidometric analysis (reference value: 300 min); type: functional; conditions: time hrs <=24; summary of the method: as §1
Escherichia coli [21] = assay: Growth inhibition of Escherichia coli DSM 2840 assessed as lag time at 10 uM measured every 5 mins for 24 hrs by turbidometric analysis (reference value: 312 min); type: functional; conditions: time hrs <=24; summary of the method: as §1
Escherichia coli [22] = assay: Growth inhibition of Escherichia coli DSM 2840 assessed as lag time at 5 uM measured every 5 mins for 24 hrs by turbidometric analysis (reference value: 312 min); type: functional; conditions: time hrs <=24; summary of the method: as §1
Escherichia coli [23] = assay: Growth inhibition of Escherichia coli DSM 2840 assessed as lag time at 50 uM measured every 5 mins for 24 hrs by turbidometric analysis (reference value: 312 min); type: functional; conditions: time hrs <=24; summary of the method: as §1
Escherichia coli [24] = assay: Growth inhibition of Escherichia coli DSM 2840 assessed as lag time at 200 uM measured every 5 mins for 24 hrs by turbidometric analysis (reference value: 312 min); type: functional; conditions: time hrs <=24; summary of the method: as §1
Escherichia coli [25] = assay: Growth inhibition of Escherichia coli 0147:K89:K88 assessed as doubling time at 5 uM measured every 5 mins for 24 hrs by turbidometric analysis (reference value: 34.1 +/- 0.5 min); type: functional; conditions: time hrs <=24; summary of the method: as §1
Escherichia coli [26] = assay: Growth inhibition of Escherichia coli DSM 2840 assessed as doubling time at 50 uM measured every 5 mins for 24 hrs by turbidometric analysis (reference value: 31.6 +/- 0.8 min); type: functional; conditions: time hrs <=24; summary of the method: as §1
Escherichia coli [27] = assay: Growth inhibition of Escherichia coli DSM 2840 assessed as doubling time at 100 uM measured every 5 mins for 24 hrs by turbidometric analysis (reference value: 31.6 +/- 0.8 min); type: functional; conditions: time hrs <=24; summary of the method: as §1
Escherichia coli [28] = assay: Growth inhibition of Escherichia coli DSM 2840 assessed as doubling time at 10 uM measured every 5 mins for 24 hrs by turbidometric analysis (reference value: 31.6 +/- 0.8 min); type: functional; conditions: time hrs <=24; summary of the method: as §1
Escherichia coli [29] = assay: Antibacterial activity against heat labile toxin gene positive Escherichia coli; type: functional
Escherichia coli [30] = assay: Growth inhibition of Escherichia coli 0147:K89:K88 assessed as doubling time at 50 uM measured every 5 mins for 24 hrs by turbidometric analysis (reference value: 34.1 +/- 0.5 min); type: functional; conditions: time hrs <=24; summary of the method: as §1
Escherichia coli [31] = assay: Growth inhibition of Escherichia coli 0147:K89:K88 assessed as doubling time at 100 uM measured every 5 mins for 24 hrs by turbidometric analysis (reference value: 34.1 +/- 0.5 min); type: functional; conditions: time hrs <=24; summary of the method: as §1
Escherichia coli [32] = assay: Antibacterial activity against Escherichia coli by two-fold serial dilution method; type: functional
Escherichia coli [33] = assay: Growth inhibition of Escherichia coli 0147:K89:K88 assessed as doubling time at 10 uM measured every 5 mins for 24 hrs by turbidometric analysis (reference value: 34.1 +/- 0.5 min); type: functional; conditions: time hrs <=24; summary of the method: as §1
Escherichia coli [34] = assay: Growth inhibition of Escherichia coli 0147:K89:K88 measured every 5 mins for 24 hrs by turbidometric analysis; type: functional; conditions: time hrs <=24; summary of the method: as §1
Escherichia coli [35] = assay: Growth inhibition of Escherichia coli DSM 2840 assessed as doubling time at 500 uM measured every 5 mins for 24 hrs by turbidometric analysis (reference value: 31.6 +/- 0.8 min); type: functional; conditions: time hrs <=24; summary of the method: as §1
Escherichia coli [36] = assay: Antibacterial activity against Escherichia coli IFO 3972; type: functional
Escherichia coli [37] = assay: Growth inhibition of Escherichia coli DSM 2840 assessed as doubling time at 20 uM measured every 5 mins for 24 hrs by turbidometric analysis (reference value: 31.6 +/- 0.8 min); type: functional; conditions: time hrs <=24; summary of the method: as §1
Escherichia coli [38] = assay: Growth inhibition of Escherichia coli 0147:K89:K88 assessed as lag time at 5 uM measured every 5 mins for 24 hrs by turbidometric analysis (reference value: 300 min); type: functional; conditions: time hrs <=24; summary of the method: as §1
Escherichia coli [39] = assay: Antibacterial activity against Escherichia coli; type: functional
Summary of the method: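 Strains: enteropathogenic E. coli O147:K89:K88 (Abbotstown) and non-fimbriated DSM 2840. Both were subcultured in BHI with shaking at 37 °C for 2 days, then inoculated at 10^4 CFU/mL final in BHI microplates. Extract stock was in water and pure compounds in DMSO, tested at 20–2000 μg/mL (extract), with ciprofloxacin as positive control. Plates were sealed for anaerobic conditions at 37 °C, and OD690 was read every 5 min for 24 h. MIC-level wells were plated on BHI agar (48 h). Three independent experiments were run in triplicate.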

IPEC-J2 [40] = assay: Induction of claudin-4 protein expression in porcine IPEC-J2 cells at 20 uM after 6 days by Western blot analysis; type: functional, cell-based; conditions: Sus scrofa domesticus, time 6.0 day
Summary of the method: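 Inserts were treated apically with 20 μM from day 7, with medium renewed at day 10. At day 13 cells were lysed and protein equalized by BCA, then run on SDS–PAGE and transferred to nitrocellulose. Blots were probed with mouse anti-claudin 4 and an HRP secondary and detected by ECL. Band intensity was normalized to β-actin and expressed as fold over PBS control.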

O=C1OC[C@H]2OC(=O)c3cc(O)c(O)c(O)c3-c3c(O)c(O)c(O)c4c3C(=O)O[C@H]([C@H]3OC(=O)c5c-4c(O)c(O)c(O)c5[C@@H]3O)[C@@H]2OC(=O)c2cc(O)c(O)c(O)c2-c2c1cc(O)c(O)c2O
Activity (IPEC-J2 [1]): Active

O=C1OC[C@H]2OC(=O)c3cc(O)c(O)c(O)c3-c3c(O)c(O)c(O)c4c3C(=O)O[C@H]([C@H]3OC(=O)c5c-4c(O)c(O)c(O)c5[C@H]3O)[C@@H]2OC(=O)c2cc(O)c(O)c(O)c2-c2c1cc(O)c(O)c2O [CASTALAGIN]
Time (Escherichia coli [2]): >1440 min | Time (Escherichia coli [3]): 502 min | inhibition at 100 µM (Escherichia coli [4]): 37.7% | Time (Escherichia coli [5]): 647 min | Time (Escherichia coli [6]): 347 min | MIC (Escherichia coli [7]): 705 µM (≈ 659 µg/mL) | Time (Escherichia coli [8]): 56.8 min | Time (Escherichia coli [9]): 45.6 min | MIC (Escherichia coli [10]): 705 µM (≈ 659 µg/mL) | MIC (Escherichia coli [11]): 705 µM (≈ 659 µg/mL) | Time (Escherichia coli [12]): 310 min | Time (Escherichia coli [13]): 380 min | Time (Escherichia coli [14]): 722 min | MIC (Escherichia coli [15]): 705 µM (≈ 659 µg/mL) | Time (Escherichia coli [16]): 35.9 min | Time (Escherichia coli [17]): 33.4 min | Time (Escherichia coli [18]): 515 min | Time (Escherichia coli [19]): >1440 min | Time (Escherichia coli [20]): >1440 min | Time (Escherichia coli [21]): 320 min | Time (Escherichia coli [22]): 322 min | Time (Escherichia coli [23]): 422 min | Time (Escherichia coli [24]): 870 min | Time (Escherichia coli [25]): 36.8 min | Time (Escherichia coli [26]): 43 min | Time (Escherichia coli [27]): 42.9 min | Time (Escherichia coli [28]): 34.9 min | MIC (Escherichia coli [29]): 705 µM (≈ 659 µg/mL) | Time (Escherichia coli [30]): 45.3 min | Time (Escherichia coli [31]): 36.6 min | Activity (IPEC-J2 [1]): Active | MIC (Escherichia coli [32]): 533 µM (≈ 498 µg/mL) | Time (Escherichia coli [33]): 34.3 min | MIC (Escherichia coli [34]): 500 µM (≈ 467 µg/mL) | Time (Escherichia coli [35]): >1440 min | MIC (Escherichia coli [36]): 705 µM (≈ 659 µg/mL) | Time (Escherichia coli [37]): 38.1 min | Time (Escherichia coli [38]): 317 min | MIC (Escherichia coli [39]): 705 µM (≈ 659 µg/mL)

O=C(O[C@@H]1COC(=O)c2cc(O)c(O)c(O)c2-c2c(cc(O)c(O)c2O)C(=O)O[C@H]1[C@@H]1OC(=O)c2cc(O)c(O)c(O)c2-c2c(O)c(O)c(O)c3c2C(=O)O[C@H]1[C@@H]3O)c1cc(O)c(O)c(O)c1Oc1cc2c(c(O)c1O)-c1c(cc(O)c(O)c1O)C(=O)OC[C@H]1OC(=O)c3cc(O)c(O)c(O)c3-c3c(O)c(O)c(O)c4c3C(=O)O[C@H]([C@H]3OC(=O)c5c-4c(O)c(O)c(O)c5[C@@H]3O)[C@@H]1OC2=O
Activity (IPEC-J2 [40]): Active | Activity (IPEC-J2 [1]): Active
